# Measured values as given in ChEMBL document CHEMBL1944548, “Discovery of kinase spectrum selective macrocycle (16E)-14-methyl-20-oxa-5,7,14,26-tetraazatetracyclo[19.3.1.1(2,6).1(8,12)]heptacosa-1(25),2(26),3,5,8(27),9,11,16,21,23-decaene (SB1317/TG02), a potent inhibitor of cyclin dependent kinases (CDKs), Janus kinase 2 (JAK2), and fms-like tyrosine …” (J Med Chem, 2012).
# pIC50: −log10 of the molar value.
# Key:
# [1] = target: T1, Receptor-type tyrosine-protein kinase FLT3 (Homo sapiens, UniProt P36888); assay: Inhibition of recombinant Flt3 using poly(Glu,Tyr) as substrate after 2 hrs by luminescence assay
# T1 sequence (P36888 whole entry): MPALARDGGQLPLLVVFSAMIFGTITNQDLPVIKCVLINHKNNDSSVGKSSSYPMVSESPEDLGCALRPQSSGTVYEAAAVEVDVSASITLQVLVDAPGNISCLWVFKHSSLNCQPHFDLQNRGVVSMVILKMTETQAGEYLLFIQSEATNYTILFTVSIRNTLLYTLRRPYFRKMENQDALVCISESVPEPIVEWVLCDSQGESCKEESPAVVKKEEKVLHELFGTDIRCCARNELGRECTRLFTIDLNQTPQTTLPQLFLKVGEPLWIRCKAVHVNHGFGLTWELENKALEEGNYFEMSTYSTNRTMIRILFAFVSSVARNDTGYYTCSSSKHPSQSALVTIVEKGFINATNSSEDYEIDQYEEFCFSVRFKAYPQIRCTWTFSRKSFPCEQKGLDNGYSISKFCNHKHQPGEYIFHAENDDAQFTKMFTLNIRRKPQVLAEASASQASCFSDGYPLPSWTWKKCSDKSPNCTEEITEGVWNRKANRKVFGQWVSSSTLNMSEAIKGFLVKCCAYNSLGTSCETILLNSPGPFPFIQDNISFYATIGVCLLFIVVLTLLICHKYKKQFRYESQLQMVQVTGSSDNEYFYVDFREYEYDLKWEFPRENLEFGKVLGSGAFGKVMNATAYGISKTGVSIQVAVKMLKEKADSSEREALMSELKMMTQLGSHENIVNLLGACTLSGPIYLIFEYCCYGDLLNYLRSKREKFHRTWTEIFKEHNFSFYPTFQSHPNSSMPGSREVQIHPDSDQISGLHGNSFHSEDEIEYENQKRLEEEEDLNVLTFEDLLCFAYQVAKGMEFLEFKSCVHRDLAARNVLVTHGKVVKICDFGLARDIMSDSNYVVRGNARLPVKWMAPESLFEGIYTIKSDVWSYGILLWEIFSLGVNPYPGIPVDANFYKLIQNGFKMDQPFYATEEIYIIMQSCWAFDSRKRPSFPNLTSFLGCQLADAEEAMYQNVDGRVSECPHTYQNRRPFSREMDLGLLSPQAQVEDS
# [2] = target: Cyclin-dependent kinase 2/cyclin A (Homo sapiens, UniProt P24941); assay: Inhibition of recombinant Cdk2/cyclin A using RbING as substrate after 2 hrs by luminescence assay; format: protein-complex assay
# [3] = target: Tyrosine-protein kinase JAK2 (Homo sapiens, UniProt O60674); assay: Inhibition of recombinant JAK2 using poly(Glu,Ala,Tyr) as substrate after 2 hrs by luminescence assay
# HCT-116 = assay: Antiproliferative activity against human HCT116 cells after 48 hrs; format: functional, cell-based; conditions: HCT-116, 48 h
# HL-60 = assay: Antiproliferative activity against human HL60 cells after 48 hrs; format: functional, cell-based; conditions: HL-60, 48 h
# [4] = Half life in human liver microsomes at 5 uM by LC-MS/MS analysis; format: ADME, Microsome
# How it was run: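 5 μM with mouse, rat, dog or human liver microsomes (~0.87 mg/mL), 50 mM potassium phosphate pH 7.4, NADPH regeneration system, 37 °C.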
# [5] = Solubility of the compound in PBS buffer at 250 uM at pH 7 by UV spectrophotometry; format: physicochemical
# [6] = Oral bioavailability in nude mouse at 50 mg/kg; format: ADME, organism-based; conditions: in vivo
# Sequence of Tyrosine-protein kinase JAK2 (O60674 whole entry): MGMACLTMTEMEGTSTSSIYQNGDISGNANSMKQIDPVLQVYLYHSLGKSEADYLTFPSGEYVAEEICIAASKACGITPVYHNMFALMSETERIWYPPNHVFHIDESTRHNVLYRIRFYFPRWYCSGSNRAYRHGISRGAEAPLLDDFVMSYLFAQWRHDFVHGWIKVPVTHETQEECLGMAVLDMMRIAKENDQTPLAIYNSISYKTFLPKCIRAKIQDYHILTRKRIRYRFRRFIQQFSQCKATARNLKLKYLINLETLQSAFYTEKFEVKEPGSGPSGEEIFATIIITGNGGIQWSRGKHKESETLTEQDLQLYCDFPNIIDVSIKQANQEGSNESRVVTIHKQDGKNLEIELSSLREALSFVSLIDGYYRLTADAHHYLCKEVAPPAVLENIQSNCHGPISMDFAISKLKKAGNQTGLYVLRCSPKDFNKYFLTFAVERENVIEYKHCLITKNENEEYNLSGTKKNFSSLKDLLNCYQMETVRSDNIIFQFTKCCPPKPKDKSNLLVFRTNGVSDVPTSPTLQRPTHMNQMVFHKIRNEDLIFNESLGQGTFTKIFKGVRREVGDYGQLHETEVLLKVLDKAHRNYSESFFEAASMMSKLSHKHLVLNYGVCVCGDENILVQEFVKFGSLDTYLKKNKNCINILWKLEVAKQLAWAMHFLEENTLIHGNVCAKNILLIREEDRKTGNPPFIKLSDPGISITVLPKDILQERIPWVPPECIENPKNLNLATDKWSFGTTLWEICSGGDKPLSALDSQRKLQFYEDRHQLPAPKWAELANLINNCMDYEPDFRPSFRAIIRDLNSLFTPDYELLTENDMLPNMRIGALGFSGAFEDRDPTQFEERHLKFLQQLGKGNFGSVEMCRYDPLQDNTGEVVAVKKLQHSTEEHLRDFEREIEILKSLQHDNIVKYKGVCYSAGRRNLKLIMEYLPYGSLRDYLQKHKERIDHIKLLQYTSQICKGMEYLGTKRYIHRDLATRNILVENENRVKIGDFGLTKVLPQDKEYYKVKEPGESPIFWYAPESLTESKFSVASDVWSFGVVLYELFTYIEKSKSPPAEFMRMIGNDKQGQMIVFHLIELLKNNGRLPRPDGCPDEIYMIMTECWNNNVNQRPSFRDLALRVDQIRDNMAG
SMILES,pIC50 [1],pIC50 [2],pIC50 [3],pIC50 (HCT-116),pIC50 (HL-60),half-life at 5 µM [4] [min],solubility at 250 µM [5] [µg/mL],bioavailability [6] [%]
CC(C)CN1C/C=C/CCOc2cccc(c2)-c2ccnc(n2)Nc2cccc(c2)C1,6.72,6.70,5.82,,,,,
CN1C/C=C/CCOc2cccc(c2)-c2ccnc(n2)Nc2cc(cc(NC(=O)C(F)(F)F)c2)C1,7.72,8.10,7.30,,,,,
CC(C)(C)CN1C/C=C/CCOc2cccc(c2)-c2ccnc(n2)Nc2cccc(c2)C1,< 5.00,< 5.00,< 5.00,,,,,
CN1C/C=C/CC(=O)Nc2cccc(c2)-c2ccnc(n2)Nc2cccc(c2)C1,5.56,5.34,< 5.00,,,,,
CN1C/C=C/COCc2cccc(c2)Nc2nccc(n2)-c2cccc(c2)C1,6.51,7.00,6.64,,,,,
CN1C/C=C/CCOc2cccc(c2)-c2ccnc(n2)Nc2ccc(OCC(=O)N3CCCC3)c(c2)C1,6.82,6.41,6.85,,,,,
CN1C/C=C/CCOc2cccc(c2)-c2ccnc(n2)Nc2cc(N)cc(c2)C1,7.72,8.15,7.30,,,,,
N#CCN1C/C=C/CCOc2cccc(c2)-c2ccnc(n2)Nc2ccc(OCCN3CCCC3)c(c2)C1,7.54,6.51,6.82,,,,,
C1=C/CN(CC2CC2)Cc2cccc(c2)Nc2nccc(n2)-c2cccc(c2)OCC/1,6.57,7.03,5.82,,,,,
CN1C/C=C/CCOc2cccc(c2)-c2ccnc(n2)Nc2ccc(OCCN3CCCCC3)c(c2)C1,7.35,6.59,7.21,,,,146,
CN1C/C=C/CNC(=O)c2cccc(c2)-c2ccnc(n2)Nc2cccc(c2)C1,< 5.00,< 5.00,< 5.00,,,,,
Cc1cc2nc(n1)Nc1cccc(c1)CN(C)C/C=C/CCOc1cccc-2c1,5.77,5.33,< 5.00,,,,,
COCCN1C/C=C/CCOc2cccc(c2)-c2ccnc(n2)Nc2cccc(c2)C1,6.31,6.39,5.80,,,,,
CN1C/C=C/CCOc2cccc(c2)-c2ccnc(n2)Nc2ccc(Cl)c(c2)C1,7.11,7.62,7.09,,,,,
CCN(CC)CCOc1ccc2cc1CN(C)C/C=C/CCOc1cccc(c1)-c1ccnc(n1)N2,7.52,6.52,7.32,,,,150,5
OCCN1C/C=C/CCOc2cccc(c2)-c2ccnc(n2)Nc2cccc(c2)C1,6.46,7.00,,,,,,
CN1C/C=C/COCc2cccc(c2)-c2ccnc(n2)Nc2cccc(c2)C1,6.68,6.18,5.77,,,,,
CN1C/C=C/CCOc2cccc(c2)-c2ccnc(n2)Nc2ccc(OCCN3CCCC3)c(c2)C1,7.46,6.60,7.25,,,,150,
CN1C/C=C/CCOc2cccc(c2)-c2ccnc(n2)Nc2ccc(OC(F)(F)F)c(c2)C1,6.80,7.24,6.82,,,,,
CN1C/C=C/CCOc2cccc(c2)-c2cc(N3CCCC3)nc(n2)Nc2cccc(c2)C1,< 5.00,< 5.00,< 5.00,,,,,
COCCOc1ccc2cc1CN(C)C/C=C/CCOc1cccc(c1)-c1ccnc(n1)N2,7.60,6.96,7.21,,,,,
C1=C/CN(Cc2ccccn2)Cc2cccc(c2)Nc2nccc(n2)-c2cccc(c2)OCC/1,5.84,6.32,5.87,,,,,
C1=C/CNc2cccc(c2)Nc2nccc(n2)-c2cccc(c2)OCC/1,5.54,6.82,5.48,,,,,

# More lines, now with the values ahead:
pIC50 [1],pIC50 [2],pIC50 [3],pIC50 (HCT-116),pIC50 (HL-60),half-life at 5 µM [4] [min],solubility at 250 µM [5] [µg/mL],bioavailability [6] [%],SMILES
5.99,5.59,5.76,,,,,,O=C1CC/C=C\COc2cccc(c2)-c2ccnc(n2)Nc2cccc(c2)N1
6.96,7.68,,,,,,,C1=C/CNCc2cccc(c2)Nc2nccc(n2)-c2cccc(c2)OCC/1
6.51,5.64,6.29,,,,,,COc1ccc2cc1OCC/C=C/CN(C)Cc1cccc(c1)Nc1nccc-2n1
7.01,5.17,6.68,,,,,,COc1cc2cc(c1OCCN1CCCC1)CN(C)C/C=C/CCOc1cccc(c1)-c1ccnc(n1)N2
7.15,7.13,7.31,6.39,7.12,21,147,,CN1C/C=C/CCOc2cccc(c2)-c2ccnc(n2)Nc2ccc(N3CCOCC3)c(c2)C1
7.38,,7.05,,,,,,C1=C/CN(C2CC2)Cc2cccc(c2)Nc2nccc(n2)-c2cccc(c2)OCC/1
< 5.00,< 5.00,< 5.00,,,,,,O=C(N1C/C=C/CCOc2cccc(c2)-c2ccnc(n2)Nc2cccc(c2)C1)C(F)(F)F
7.43,7.06,7.36,,,,,,CN1C/C=C/CCOc2cccc(c2)-c2ccnc(n2)Nc2cc(cc(NC(=O)N3CCOCC3)c2)C1
7.40,6.52,6.92,,,,154,,CN1C/C=C/CCOc2cccc(c2)-c2ccnc(n2)Nc2ccc(OCCN3CCOCC3)c(c2)C1
7.66,8.05,6.80,,,,,,CN1C/C=C/CCOc2cc(F)cc(c2)-c2ccnc(n2)Nc2cccc(c2)C1
6.60,6.05,6.66,,,,,,CN1CCN(CCOc2ccc3cc2CN(C)C/C=C/CCOc2cccc(c2)-c2ccnc(n2)N3)CC1
7.03,6.77,6.96,,,,,,CCS(=O)(=O)CCOc1ccc2cc1CN(C)C/C=C/CCOc1cccc(c1)-c1ccnc(n1)N2
6.96,< 5.00,6.66,,,,,,FC(F)(F)CN1C/C=C/CCOc2cccc(c2)-c2ccnc(n2)Nc2ccc(OCCN3CCCC3)c(c2)C1
6.85,6.28,,,,,105,,CC(C)NCC(=O)N1C/C=C/CCOc2cccc(c2)-c2ccnc(n2)Nc2cccc(c2)C1
6.36,7.66,7.00,,,,,,CCS(=O)(=O)c1ccc2cc1CN(C)C/C=C/CCOc1cccc(c1)-c1ccnc(n1)N2
7.18,7.11,6.55,,,,,,COc1ccc2cc1CN(C)C/C=C/CCOc1cccc(c1)-c1ccnc(n1)N2
